The text below walks through data of ChEMBL document CHEMBL1773039, “Structure-Activity Study of Dihydrocinnamic Acids and Discovery of the Potent FFA1 (GPR40) Agonist TUG-469” (ACS Med Chem Lett, 2010).

Each structure is given as a SMILES string. Active and inactive are the calls of the source. The calls are words filed in the database; no cut-off is given here. Some results are limits rather than exact numbers.

Data set [1] addresses T1, Free fatty acid receptor 1 (Homo sapiens, UniProt O14842). Description: Agonist activity at human FFA1 transfected in 1321N1 cells assessed as calcium mobilization by microplate assay in presence of 0.05 % bovine serum albumin. The format is functional, cell-based. In short, it runs like this: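 Calcium-response assay at hFFA1, with 0.05% BSA added to the assay because the compound dissolves poorly.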

Data set [2] has as its target T1, Free fatty acid receptor 1. Description: Agonist activity at human FFA1 transfected in 1321N1 cells assessed as calcium mobilization by microplate assay. The format is functional, cell-based. The method in brief:
(§1)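 Calcium mobilization in hFFA1-expressing cells was measured as full concentration-response curves and reported as pEC50. Efficacy is % of the response to 10 μM of the reference agonist.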
On the technique in general: Calcium assays in cells follow changes in intracellular calcium, usually with a dye or a luminescent sensor.

For data set [3], the target named is T1, Free fatty acid receptor 1. Description: Agonist activity at human FFA1 transfected in 1321N1 cells assessed as calcium mobilization by microplate assay relative to 10 uM TUG-20. The format is functional, cell-based. In short, it runs like this: as §1
For data set [4], the target named is T1, Free fatty acid receptor 1. Description: Agonist activity at human FFA1 transfected in 1321N1 cells under serum-free condition after 1 hr by dose response curve/dynamic mass redistribution optical biosensor assay. The format is functional, cell-based. The method in brief:
(§2)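 hFFA1-transfected 1321N1 cells were exposed to a range of agonist concentrations. Label-free dynamic mass redistribution was tracked over time as the resonant wavelength shift (pm), a read-out of receptor activation. pEC50 was taken from concentration-response curves of this signal.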

The species entered for the next data set is Homo sapiens. Description: Selectivity for human FFA1 over human PPARgamma.
Data set [5] has as its target Free fatty acid receptor 3 (Homo sapiens) (UniProt O14843). Description: Agonist activity at human GPR41 in HEK293 cells.
In data set [6] the target is T2, Peroxisome proliferator-activated receptor gamma (Homo sapiens) (UniProt P37231).
T2 sequence (whole entry): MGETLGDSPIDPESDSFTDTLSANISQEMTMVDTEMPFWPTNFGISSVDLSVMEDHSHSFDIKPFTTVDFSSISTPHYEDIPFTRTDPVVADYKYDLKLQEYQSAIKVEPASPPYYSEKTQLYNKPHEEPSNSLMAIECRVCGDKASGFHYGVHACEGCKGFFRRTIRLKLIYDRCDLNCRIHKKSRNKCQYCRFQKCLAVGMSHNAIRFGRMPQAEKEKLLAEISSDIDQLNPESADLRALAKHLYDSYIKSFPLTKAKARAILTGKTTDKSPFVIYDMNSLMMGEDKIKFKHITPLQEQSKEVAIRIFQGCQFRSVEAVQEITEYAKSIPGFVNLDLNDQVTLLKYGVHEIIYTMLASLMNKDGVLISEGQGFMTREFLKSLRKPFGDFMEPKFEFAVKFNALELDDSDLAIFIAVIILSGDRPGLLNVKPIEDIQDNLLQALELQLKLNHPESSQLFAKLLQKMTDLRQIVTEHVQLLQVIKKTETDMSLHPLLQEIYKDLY
Description: Transactivation of human PPARgamma ligand binding domain transfected in mouse embryo fibroblasts at 100 uM after 18 hrs analyzed by photinus and renilla luciferase activity by luminometry relative to 1 uM rosiglitazone.

In data set [7] the target is T2, Peroxisome proliferator-activated receptor gamma (Homo sapiens). Description: Transactivation of human PPARgamma ligand binding domain transfected in mouse embryo fibroblasts assessed as renilla luciferase activity at 1 uM after 18 hrs by luminometry relative to 1 uM rosiglitazone.
Data set [8] addresses T1, Free fatty acid receptor 1. Description: Agonist activity at human FFA1 transfected in 1321N1 cells assessed as calcium mobilization by microplate assay in presence of 0.5 % bovine serum albumin. It counts as functional, cell-based.
Data set [9] addresses Free fatty acid receptor 2 (Homo sapiens) (UniProt O15552). Description: Agonist activity at human GPR43 in HEK293 cells.
Data set [10] has as its target T2, Peroxisome proliferator-activated receptor gamma (Homo sapiens). Description: Transactivation of human PPARgamma ligand binding domain transfected in mouse embryo fibroblasts assessed as renilla luciferase activity at 10 uM by luminometry relative to 1 uM rosiglitazone.
The nature of data set [11]: Cytotoxicity in mouse embryo fibroblasts at 100 uM. The format is cell-based. As to conditions: fibroblast.
The target in data set [12] is T1, Free fatty acid receptor 1. Description: Agonist activity at human FFA1 transfected in 1321N1 cells under serum-free condition up to 1 hr by dynamic mass redistribution optical biosensor assay. It counts as functional, cell-based. The method in brief:
as §2

Data set [13] can be described thus: Induction of 12 mM glucose-stimulated insulin secretion in rat INS-1E cells at 10 uM after 1 hr by radioimmunoassay. The format is functional.
A further data set concerns INS-1E. Description: Induction of 2.8 mM glucose-stimulated insulin secretion in rat INS-1E cells at 10 uM after 1 hr by radioimmunoassay. It counts as functional, cell-based.
In data set [14] the target is T1, Free fatty acid receptor 1. Description: Agonist activity at human FFA1 transfected in 1321N1 cells assessed as calcium mobilization by microplate assay relative to linoleic acid. It counts as functional, cell-based.

T1 sequence (O14842 whole entry): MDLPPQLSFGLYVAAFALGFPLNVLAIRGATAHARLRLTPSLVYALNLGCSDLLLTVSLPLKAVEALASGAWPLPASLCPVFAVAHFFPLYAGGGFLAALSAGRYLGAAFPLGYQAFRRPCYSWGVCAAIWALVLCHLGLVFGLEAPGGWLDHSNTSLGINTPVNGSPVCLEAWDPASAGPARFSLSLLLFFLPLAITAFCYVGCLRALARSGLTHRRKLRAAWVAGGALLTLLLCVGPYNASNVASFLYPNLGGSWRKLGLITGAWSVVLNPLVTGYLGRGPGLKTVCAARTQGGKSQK
Sequence of Free fatty acid receptor 3 (Homo sapiens) (O14843 whole entry, looked up): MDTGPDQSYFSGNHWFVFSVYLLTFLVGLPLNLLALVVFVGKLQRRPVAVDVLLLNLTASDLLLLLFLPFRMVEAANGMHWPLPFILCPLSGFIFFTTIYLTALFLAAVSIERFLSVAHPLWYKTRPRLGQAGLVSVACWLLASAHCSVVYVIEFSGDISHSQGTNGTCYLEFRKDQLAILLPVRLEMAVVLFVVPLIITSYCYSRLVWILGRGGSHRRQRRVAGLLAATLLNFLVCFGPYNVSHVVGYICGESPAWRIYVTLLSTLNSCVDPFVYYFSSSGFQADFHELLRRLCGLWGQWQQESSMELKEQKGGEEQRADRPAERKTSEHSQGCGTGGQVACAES
Sequence of Free fatty acid receptor 2 (Homo sapiens) (O15552 whole entry, looked up, the tested form may be a part): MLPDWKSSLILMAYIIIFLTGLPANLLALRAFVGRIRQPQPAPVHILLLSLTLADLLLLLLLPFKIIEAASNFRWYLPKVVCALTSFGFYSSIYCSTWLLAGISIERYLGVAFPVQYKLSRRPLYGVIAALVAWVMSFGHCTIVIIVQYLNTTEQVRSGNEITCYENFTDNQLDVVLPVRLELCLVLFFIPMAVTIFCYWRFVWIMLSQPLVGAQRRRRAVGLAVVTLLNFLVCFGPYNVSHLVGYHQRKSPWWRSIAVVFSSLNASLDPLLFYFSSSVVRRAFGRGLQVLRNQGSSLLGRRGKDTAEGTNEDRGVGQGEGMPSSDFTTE

In general, EC50 refers to the concentration giving half of the maximal effect. As to `Cc1ccccc1-c1cccc(COc2ccc(CCC(=O)O)cc2)c1`, the EC50 is 81.3 nM in data set [1], 50.1 nM in data set [2], 263 nM in data set [4] and 562 nM in data set [8]. In data set [3], the Efficacy is 112%. In the data set listed under Homo sapiens, this compound displayed a fold change (FC) of over 100. The outcome in data set [5], in data set [7] and in data set [9] was inactive. For the same compound, the Activity in data set [6] worked out at 37%.

In the case of `O=C(O)CCc1ccc(NCc2ccccc2-c2ccccc2)cc1`, the Activity is 15% in data set [10] and “Toxic” in [11]. The EC50 in data set [2] was 1070 nM. In addition, the Efficacy in data set [3] stood at 97%. Further, in the data set filed under Homo sapiens, the fold change (FC) was over 100. The outcome in data set [5], in data set [7] and in [9] was inactive.

With `Cc1ccccc1-c1cccc(CNc2ccc(CCC(=O)O)cc2)c1`, the result in [12] was Active. In addition, in data set [3], the Efficacy was 114%. The fold change (FC) in the data set filed under Homo sapiens was over 100. Besides, the outcome (in data set [5]; in [7]; in data set [9]; in the data set with INS-1E) was inactive. For the same compound, the values for the Activity in data set [6] and in data set [13] were 86% and 55%, respectively.

Consider `O=C(O)CCc1ccc(OCc2ccccc2)cc1` [BENZYLOXYPHENYLPROPANOIC ACID], for which the EC50 in data set [2] was 457 nM; in data set [4], 832 nM. In addition, the Activity in data set [14] was found to be 123%; in data set [6] it was 7%. In addition, the outcome in data set [5], in data set [7] and in data set [9] was inactive.

Consider `O=C(O)CCc1ccc2oc(-c3ccccc3)cc2c1`, for which the EC50 in data set [2] is 2450 nM. Further, in [3], the Efficacy was 92%. The fold change (FC) in the data set filed under Homo sapiens is over 100. Moreover, the outcome in data set [5], in data set [6], in [7] and in data set [9] was inactive.

In the case of `O=C(O)CCc1ccc(NCc2cccc(Oc3ccccc3)c2)cc1` [GW9508], the EC50 is 28.8 nM in [2] and 87.1 nM in data set [4]. Moreover, the Efficacy in data set [3] stood at 103%. In data set [6], this compound returned an Activity of 54%.

As to `O=C(O)CCc1ccc(OCc2ccc(Oc3ccccc3)cc2)cc1`, the EC50 in data set [2] is 204 nM. Further, in data set [3], the Efficacy turned out to be 98%. The fold change (FC) in the data set filed under Homo sapiens is over 100. Besides, the outcome in data set [5], in data set [7] and in data set [9] was inactive. Also, in data set [6], the Activity came out at 23%.
